Source: publication PMC4331064 (Investigational new drugs, 2010)

Columns and labels:
[1] = Phase I plasma pharmacokinetics of ENMD-1198 in cancer patients
[2] = tested on: patients with advanced cancer; experiment: Phase I dose-escalation safety and tolerability; assay type: in vivo, human
Procedure, shortened: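 Single-center oral once-daily escalation. Part A used 3+3 cohorts starting at 1/12th of the allometrically scaled rat LOAEL. Part B used single-patient cohorts, expanded to 3+3 after ≥Grade 2 drug-related toxicity in cycle 1. AEs were graded by NCI CTCAE v3. DLT was a treatment-related Grade ≥3 nonhematologic or Grade ≥4 hematologic cycle-1 AE. MTD was the next lower dose after ≥2 DLTs in a cohort.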

[3] = single oral dose 425 mg/m^2/day, n=5

With `COc1cc2c(cc1C(N)=O)CC[C@@H]1[C@@H]2CC[C@]2(C)C=CC[C@@H]12` [ENMD-1198, 2-methoxyestra-1,3,5(10)16-tetraene-3-carboxamide] the “Accumulation after multiple doses” value ([1]; human, in vivo) was 3 fold, the “Dose proportionality of plasma exposures” value ([1]; human, in vivo) was “increased proportionally with dose” and the Mean terminal half-life ([1]; human, in vivo) was 15 h. The Tmax ([1]; human, in vivo, po) was 1 to 2 h, the “AUC0–24hr” value ([1]; human, in vivo, po, 5 mg/m2) was 312.35 ± 175.38 ng·h/mL and the Cmax ([1]; human, in vivo, po, 5 mg/m2) was 68.75 ± 48.50 ng/mL. The Half-life ([1]; human, in vivo, po, 5 mg/m2) was 12.16 ± 4.22 h, the Tmax ([1]; human, in vivo, po, 5 mg/m2) was 1.25 ± 0.50 h and the “AUC0–24hr” value ([1]; human, in vivo, po, 10 mg/m2) was 1073.83 ± 156.28 ng·h/mL. It also gave a Cmax ([1]; human, in vivo, po, 10 mg/m2) of 141.20 ± 28.47 ng/mL, a Half-life ([1]; human, in vivo, po, 10 mg/m2) of 10.57 ± 4.42 h and a Tmax ([1]; human, in vivo, po, 10 mg/m2) of 1.67 ± 0.58 h. The “AUC0–24hr” value ([1]; human, in vivo, po, 20 mg/m2) was 2138.07 ± 384.60 ng·h/mL, the Cmax ([1]; human, in vivo, po, 20 mg/m2) was 418.66 ± 72.53 ng/mL and the Half-life ([1]; human, in vivo, po, 20 mg/m2) was 11.03 ± 1.85 h. For the same molecule, the Tmax ([1]; human, in vivo, po, 20 mg/m2) was 1.33 ± 0.58 h, the “AUC0–24hr” value ([1]; human, in vivo, po, 30 mg/m2) was 3914.43 ± 1336.73 ng·h/mL and the Cmax ([1]; human, in vivo, po, 30 mg/m2) was 677.80 ± 125.78 ng/mL. For the same molecule, the Half-life ([1]; human, in vivo, po, 30 mg/m2) was 19.45 ± 7.66 h, the Tmax ([1]; human, in vivo, po, 30 mg/m2) was 1.00 ± 0.00 h and the “AUC0–24hr” value ([1]; human, in vivo, po, 40 mg/m2) was 3616.23 ± 1880.32 ng·h/mL. It also gave a Cmax ([1]; human, in vivo, po, 40 mg/m2) of 675.83 ± 280.76 ng/mL, a Half-life ([1]; human, in vivo, po, 40 mg/m2) of 8.98 ± 4.22 h and a Tmax ([1]; human, in vivo, po, 40 mg/m2) of 1.33 ± 0.58 h. For the same molecule, the “AUC0–24hr” value ([1]; human, in vivo, po, 60 mg/m2) was 4901.00 ng·h/mL, the Cmax ([1]; human, in vivo, po, 60 mg/m2) was 1032.20 ng/mL and the Half-life ([1]; human, in vivo, po, 60 mg/m2) was 11.82 h. For the same molecule, the Tmax ([1]; human, in vivo, po, 60 mg/m2) was 1.00 h, the “AUC0–24hr” value ([1]; human, in vivo, po, 120 mg/m2) was 10387.00 ng·h/mL and the Cmax ([1]; human, in vivo, po, 120 mg/m2) was 1823.10 ng/mL. The Half-life ([1]; human, in vivo, po, 120 mg/m2) was 10.66 h, the Tmax ([1]; human, in vivo, po, 120 mg/m2) was 1.00 h and the “AUC0–24hr” value ([1]; human, in vivo, po, 180 mg/m2) was 14789.00 ng·h/mL. The Cmax ([1]; human, in vivo, po, 180 mg/m2) was 2904.10 ng/mL, the Half-life ([1]; human, in vivo, po, 180 mg/m2) was 29.80 h and the Tmax ([1]; human, in vivo, po, 180 mg/m2) was 1.00 h. The “AUC0–24hr” value ([1]; human, in vivo, po, 240 mg/m2) was 16277.00 ng·h/mL, the Cmax ([1]; human, in vivo, po, 240 mg/m2) was 2559.90 ng/mL and the Half-life ([1]; human, in vivo, po, 240 mg/m2) was 16.15 h. For the same molecule, the Tmax ([1]; human, in vivo, po, 240 mg/m2) was 1.00 h, the “AUC0–24hr” value ([1]; human, in vivo, po, 320 mg/m2) was 42184.00 ng·h/mL and the Cmax ([1]; human, in vivo, po, 320 mg/m2) was 3851.00 ng/mL. The Half-life ([1]; human, in vivo, po, 320 mg/m2) was 9.70 h, the Tmax ([1]; human, in vivo, po, 320 mg/m2) was 2.00 h and the “AUC0–24hr” value ([1]; human, in vivo, po, 550 mg/m2) was 45223.33 ± 18198.49 ng·h/mL. The Cmax ([1]; human, in vivo, po, 550 mg/m2) was 4319.67 ± 2006.78 ng/mL, the Half-life ([1]; human, in vivo, po, 550 mg/m2) was 17.93 ± 4.11 h and the Tmax ([1]; human, in vivo, po, 550 mg/m2) was 1.67 ± 0.58 h. For the same molecule, the “AUC0–24hr” value [1, 3] was 24816.06 ± 14612.08 ng·h/mL, the Cmax [1, 3] was 2420.94 ± 1098.82 ng/mL and the Half-life [1, 3] was 18.40 ± 13.04 h. For the same molecule, the Tmax [1, 3] was 6.20 ± 9.96 h, the “Drug-related Grade 3/4 toxicities” value ([2]; 5–425 mg/m^2/d dose range) was “No drug-related Grade 3/4 toxicities” and the “Recommended phase II dose (RP2D)” value ([2]; oral once daily) was 425 mg/m^2/d. The “Maximum tolerated dose (MTD)” value ([2]; oral once daily, cancer patients) was 425 mg/m^2/day and the “Life-threatening AEs or treatment-related deaths” value ([2]; whole study) was “No life-threatening AEs or treatment-related deaths”.
